WT yeast gro inh – growth inhibition of WT yeast, mitochondrial fusion screen; mitochondrial fusion phenotypic screen, WT strain; inhibition, % at 10 µM; 190,000 compounds, 2.1% hits; in the data active means inhibition above about 58%; tested in S. cerevisiae
Diaphorase act – counter-screen for diaphorase-based assays: diaphorase activators and chemical reducers; 190,000 compounds, 0.005% hits; activation factor at 20 µM; Diaphorase/resazurin coupled assay, resorufin fluorescence, 16 min; active compounds read high; 1 = vehicle wells, 0 = NADH-free wells;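 active means diaphorase activity raised at least twofold by the compound at 20 µM; inactive means activation factor below 2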
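Material: purified diaphorase enzyme from Clostridium kluyveri / Medium: HEPES pH 7.4 buffer with MgCl2 and Tween 20 / Schedule: enzyme reaction of 16 min at room temperature / Measured by: resorufin fluorescence, excitation 544 nm, emission 590 nm / Evaluation: rise in resorufin formation, marking diaphorase activation or chemical reduction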
G6PDH counter – L. mesenteroides G6PDH inhibition counter-screen; inhibition, % at 5 µM; 200,000 compounds, 0.12% hits; Purified L. mesenteroides G6PDH, diaphorase/resazurin coupled fluorescence, 45 min
Diaphorase inh – inhibits diaphorase or chemically oxidizes, flagging diaphorase assay artifacts; diaphorase resazurin-to-resorufin fluorescence, NADH, 16 min; bacterial (C. kluyveri) enzyme, not human; inhibition, % at 20 µM; 190,000 compounds, 0.69% hits; AID 1217;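 active means primary screen inhibition at 20 µM above a set limit, cut at about 50% in these data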;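 further: plate controls were DMSO with full reaction for no effect and wells lacking NADH for full effect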
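Test system: Clostridium kluyveri diaphorase enzyme / Quantity: diaphorase at 0.14 U/mL in enzyme working solution / Incubation: 16-min room-temperature incubation before reading / Benchmarks: NADH-free wells as positive control, DMSO-only neutral wells / Signal: resorufin fluorescence 544/590 nm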
L major viab – reduces viability of Leishmania major promastigotes | resazurin fluorescence viability | inhibition, % at 10 µM | 200,000 compounds, 9% hits | AID 1063;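 further: promastigotes grown with compound for 44 hours at 28 °C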
An asterisk follows results filed as active. Rows were chosen to be rich in hits. Some 11% of all compounds tested hit in one or more screens of this group. Unless noted, no stated cut-off is given here; in the data, active means inhibition above about 50%; inactive means the rest.

For Cc1ccc(N2CC(C(=O)N/N=C/c3cccc([N+](=O)[O-])c3)CC2=O)cc1 (centres undefined) the results were WT yeast gro inh -8, Diaphorase act 0.9, G6PDH counter -37, Diaphorase inh 15 and L major viab 0.
Screening Cc1cc(C)c(N(C(=O)CN2C(=O)c3ccccc3S2(=O)=O)C(C(=O)NCC2CCCO2)c2ccc(F)cc2)c(C)c1 (centres undefined) returned WT yeast gro inh 43, Diaphorase act 0.8, G6PDH counter -13, Diaphorase inh 20 and L major viab 69*.
Screening Cc1cc(C)c(S(=O)(=O)N2CCN(CCN3C(=O)c4cccc5cccc(c45)C3=O)CC2)cc1[N+](=O)[O-] returned WT yeast gro inh 21, Diaphorase act 1, G6PDH counter -5, Diaphorase inh 4 and L major viab 53*.
`CCOc1ccc(OCCN(C)Cc2ccccc2)cc1` gave WT yeast gro inh 6, Diaphorase act 0.8, G6PDH counter 3, Diaphorase inh 20 and L major viab 93*.
Screening CSc1nc2ccccc2n1CC(=O)Nc1ccccc1 returned WT yeast gro inh 6, Diaphorase act 0.8, G6PDH counter 7, Diaphorase inh 18 and L major viab 0.
Screening Nc1c(Br)cc(Br)c(N2CCCC2=O)c1Br returned WT yeast gro inh 3, Diaphorase act 0.8, G6PDH counter 2, Diaphorase inh 15 and L major viab -8.
Cn1nc(-c2ccc(N3CCN(CCO)CC3)c([N+](=O)[O-])c2)c2ccccc2c1=O was read as WT yeast gro inh -13, G6PDH counter 17 and L major viab 99*.
For Cc1ccc(-c2nn(-c3cccc(F)c3)cc2CN2CCN(c3ccccn3)CC2)o1 the results were WT yeast gro inh 49, Diaphorase act 0.7, G6PDH counter 17, Diaphorase inh 27 and L major viab 50.
Screening COc1ccc(CSc2nncn2N)cc1[N+](=O)[O-] returned WT yeast gro inh -10, Diaphorase act 0.9, G6PDH counter 10, Diaphorase inh 9 and L major viab 31.
Screening Cc1nnc2sc(SCC(=O)Nc3cccc(Cl)c3)nn2c1=O returned WT yeast gro inh -7, Diaphorase act 0.9, G6PDH counter 3, Diaphorase inh 13 and L major viab 3.
Fc1ccc(-n2c(-c3ccc4ccccc4n3)n[nH]c2=S)cc1 was read as WT yeast gro inh -3, G6PDH counter 6 and L major viab 4.
For N=c1ccn(CC(=O)c2ccc(-c3ccccc3)cc2)cc1 the results were WT yeast gro inh 66*, Diaphorase act 1.2, G6PDH counter 6, Diaphorase inh -20 and L major viab 99*.
For COC(=O)c1nn(-c2ccccc2)c(=O)cc1Oc1ccccc1 the results were WT yeast gro inh 5, Diaphorase act 0.9, G6PDH counter 9, Diaphorase inh 9 and L major viab -8.
For CN(C)C=Nc1ncc2c([nH]c3ccccc32)c1C#N the results were WT yeast gro inh 39, Diaphorase act 1.2, G6PDH counter 9, Diaphorase inh -21 and L major viab 2.
Screening COc1ccc(/C=N/NC(=S)Nc2ccccc2)cc1COc1ccc(F)cc1F returned WT yeast gro inh 16, Diaphorase act 0.8, G6PDH counter -3, Diaphorase inh 16 and L major viab 55*.
Screening Cc1ccc(NC(=O)CSc2nc3ccccc3c(=O)n2CCCN2CCCCC2)cc1C returned WT yeast gro inh 2, Diaphorase act 1, G6PDH counter 2, Diaphorase inh 3 and L major viab 100*.
CC(C)CCN1CCN(CC(c2ccccc2)c2ccccc2)CC1CCO (centres undefined) was read as WT yeast gro inh -7, Diaphorase act 1, G6PDH counter 4, Diaphorase inh -4 and L major viab 91*.
Screening CCS(=O)(=O)c1ccc(N=Nc2ccc(O)c3ncccc23)c(OC)c1 returned WT yeast gro inh 10, Diaphorase act 0.6, G6PDH counter 24, Diaphorase inh 37 and L major viab 100*.

Screening data: PubChem, several laboratories
